Assay results: ChEMBL document CHEMBL1122485, “Antibacterially active substituted anilides of carboxylic and sulfonic acids” (1983); call rule not given here
Values after ≈ are worked out from the molar mass of the structure shown.

Columns and labels:
[1] = tested on: Bacillus cereus; test: Activity at 1 ppm against Bacillus cereus NRRL 3711; x=Effective; assay type: functional, organism-based
Procedure, shortened: (§1)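 Gram-positive panel on nutrient agar containing compound at 10, 1.0 and 0.1 ppm, duplicate plates. Six 15-µL drops per species, each holding 10⁷ vegetative cells (10⁶ for L. plantarum). Hexachlorophene and no-compound plates were run alongside. Plates were incubated 5 days at 30 °C and scored for growth. MIC was taken as the lowest level with no colonies on either plate.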

[2] = tested on: Lactiplantibacillus plantarum; test: Activity at 1 ppm against Lactobacillus plantarum; x=Effective; assay type: functional, organism-based; procedure, shortened: as §1
[3] = tested on: Staphylococcus aureus; test: Bacteriostatic activity against Staphylococcus aureus ATCC 6538 at 1 ppm concentration; + =Positive; assay type: functional, organism-based
[4] = tested on: Staphylococcus aureus; test: Minimum inhibitory concentration against staphylococcus aureus ATCC 6538; assay type: functional
Procedure, shortened: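 Agar dilution: 1% stocks in 95% ethanol or water, serially diluted into nutrient agar (pH 6.8) to 1000, 100, 10 and 1 ppm. Plates were dried 30 min at 37 °C and spotted with ten drops of 24-h nutrient broth culture. Incubation was 48 h at 37 °C, in duplicate, with hexachlorophene as standard. MIC was the lowest level with no growth of any inoculum on either dish.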

[5] = tested on: Enterococcus faecalis; test: Activity against Streptococcus faecalis; xe=S. faecalis was inhibited at 10 p.p.m. but not at 1 ppm; assay type: functional, organism-based; procedure, shortened: as §1
[6] = tested on: Staphylococcus aureus; test: Activity at 1 ppm against Staphylococcus aureus ATCC 6538; x=Effective; assay type: functional, organism-based
[7] = tested on: Staphylococcus aureus; test: Bactericidal activity against Staphylococcus aureus ATCC 6538 at 1 ppm concentration; - = Negative; assay type: functional, organism-based
[8] = tested on: Bacillus cereus; test: Activity at 10 ppm against Bacillus cereus NRRL 3711;* = Effective; assay type: functional, organism-based; procedure, shortened: as §1
[9] = tested on: Lactiplantibacillus plantarum; test: Activity at 10 ppm against Lactobacillus plantarum;* = Effective; assay type: functional, organism-based; procedure, shortened: as §1
[10] = tested on: Staphylococcus aureus; test: Activity at 10 ppm against Staphylococcus aureus ATCC 6538;* = Effective; assay type: functional, organism-based
[11] = tested on: Staphylococcus aureus; test: Bacteriostatic activity against Staphylococcus aureus ATCC 6538 at 10 ppm concentration; + =Positive; assay type: functional, organism-based
Procedure, shortened: (§2)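 S. aureus was inoculated at 10⁷/mL into 10 mL nutrient broth with 10 ppm compound. Those tubes were centrifuged (10000g, 10 min), resuspended in sterile diluent and streaked onto nutrient agar. Colonies after 48 h at 30 °C meant bacteriostatic; none meant bactericidal.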

[12] = tested on: Staphylococcus aureus; test: Bactericidal activity against Staphylococcus aureus ATCC 6538 at 10 ppm concentration; - = Negative; assay type: functional, organism-based; procedure, shortened: as §2
[13] = tested on: Bacillus cereus; test: Activity at 10 ppm against Bacillus cereus NRRL 3711; d=A few resistant colonies grew; assay type: functional, organism-based; procedure, shortened: as §1
[14] = tested on: Lactiplantibacillus plantarum; test: Activity at 10 ppm against Lactobacillus plantarum; x=Effective; assay type: functional, organism-based; procedure, shortened: as §1
[15] = tested on: Staphylococcus aureus; test: Activity at 10 ppm against Staphylococcus aureus ATCC 6538; x=Effective; assay type: functional, organism-based
[16] = tested on: Staphylococcus aureus; test: Bacteriostatic activity against Staphylococcus aureus ATCC 6538 at 10 ppm concentration; - = Negative; assay type: functional, organism-based; procedure, shortened: as §2
[17] = tested on: Enterococcus faecalis; test: Activity at 10 ppm against Streptococcus faecalis; x=Effective; assay type: functional, organism-based; procedure, shortened: as §1
[18] = tested on: Staphylococcus aureus; test: Bactericidal activity against Staphylococcus aureus ATCC 6538 at 10 ppm concentration; + =Positive; assay type: functional, organism-based; procedure, shortened: as §2
[19] = tested on: Staphylococcus aureus; test: Bactericidal activity against Staphylococcus aureus ATCC 6538 at >10 ppm concentration; - = Negative; assay type: functional, organism-based
[20] = tested on: Staphylococcus aureus; test: Bacteriostatic activity against Staphylococcus aureus ATCC 6538 at >10 ppm concentration; - = Negative; assay type: functional, organism-based
[21] = tested on: Bacillus cereus; test: Activity at 10 ppm against Bacillus cereus NRRL 3711; x=Effective; assay type: functional, organism-based; procedure, shortened: as §1
[22] = tested on: Staphylococcus aureus; test: Bacteriostatic activity against Staphylococcus aureus ATCC 6538 at 10 ppm concentration; x=Effective; assay type: functional, organism-based; procedure, shortened: as §2
[23] = tested on: Enterococcus faecalis; test: Activity at 1 ppm against Streptococcus faecalis; x=Effective; assay type: functional, organism-based; procedure, shortened: as §1
[24] = tested on: Staphylococcus aureus; test: Bactericidal activity against Staphylococcus aureus ATCC 6538 at 1 ppm concentration; + =Positive; assay type: functional, organism-based
[25] = tested on: Staphylococcus aureus; test: Bactericidal activity against Staphylococcus aureus ATCC 6538 at 10 ppm concentration; -=Negative; assay type: functional, organism-based; procedure, shortened: as §2

SMILES	MIC [4] [µg/mL]	Activity [11]	Activity [12]	Activity [14]	Activity [15]	Activity [17]	other results
CCCCCCCC(=O)Nc1ccc(Cl)c([N+](=O)[O-])c1	1 (≈ 3.35 µM)	–	Negative	Concentration effective	–	–	Activity [21]: Concentration effective; Activity [16]: Negative
CCCCc1ccc(S(=O)(=O)Nc2ccc(Cl)c([N+](=O)[O-])c2)cc1	1 (≈ 2.71 µM)	–	Negative	Concentration effective	–	Concentration effective	Activity [16]: Negative
CCCCCCCCC(=O)Nc1ccc(Cl)c([N+](=O)[O-])c1	1 (≈ 3.2 µM)	Negative	Negative	Concentration effective	–	–	Activity [13]: A few resistant colonies grew
CCCCCCCCCC(=O)Nc1cc([N+](=O)[O-])ccc1O	1 (≈ 3.24 µM)	Negative	Negative	–	–	–	Activity [22]: Concentration effective
C=C(CCCCCCCC)C(=O)Nc1cc([N+](=O)[O-])ccc1O	1 (≈ 3.12 µM)	–	–	–	–	–	Activity [1]: Concentration effective; Activity [2]: Concentration effective; Activity [3]: Positive; Activity [23]: Concentration effective; Activity [6]: Concentration effective; Activity [24]: Positive
CCCCCCCC(=O)Nc1cc([N+](=O)[O-])ccc1O	1 (≈ 3.57 µM)	–	Negative	Concentration effective	Concentration effective	Concentration effective	Activity [21]: Concentration effective; Activity ([11]; Bacteria): Negative
CCCCCCCC(=O)Nc1ccc(Cl)c(Cl)c1	1 (≈ 3.47 µM)	Negative	–	Concentration effective	Concentration effective	–	Activity [13]: A few resistant colonies grew; Activity [25]: Negative

Second part, led by results:

MIC [4] [µg/mL]	SMILES	Activity [11]	Activity [12]	Activity [14]	Activity [15]	Activity [17]	other results
1 (≈ 3.26 µM)	C=C(CCCCCCC)C(=O)Nc1cc([N+](=O)[O-])ccc1O	–	–	–	–	–	Activity [1]: Concentration effective; Activity [2]: Concentration effective; Activity [3]: Negative; Activity [5]: Inhibited at 10ppm but not at 1ppm; Activity [6]: Concentration effective; Activity [7]: Negative
1 (≈ 3.47 µM)	CCCCCCCC(=O)Nc1cc(Cl)cc(Cl)c1	Negative	Negative	–	–	–	Activity [8]: Concentration effective; Activity [9]: Concentration effective; Activity [10]: Concentration effective
1 (≈ 3.49 µM)	C=C(CCCCC)C(=O)Nc1cc(Cl)cc(Cl)c1	Negative	Negative	Concentration effective	Concentration effective	–	Activity [13]: A few resistant colonies grew
1 (≈ 2.9 µM)	CCCc1ccc(S(=O)(=O)Nc2ccc(Cl)c(Cl)c2)cc1	–	–	Concentration effective	–	Concentration effective	Activity [16]: Negative; Activity [18]: Negative
1 (≈ 3.52 µM)	CCCCCCCCC(=O)Nc1cc(Cl)ccc1O	–	–	–	–	–	Activity [19]: Negative; Activity [20]: Negative
1 (≈ 3.42 µM)	C=C(CCCCCC)C(=O)Nc1cc([N+](=O)[O-])ccc1O	Negative	Negative	Concentration effective	Concentration effective	Concentration effective	Activity [21]: Concentration effective
